Assays:
[1] = biological target: Voltage-gated L-type calcium channel (Rattus norvegicus, UniProt P22002+Q02485+P27732); experiment: Inhibition of [3H]nitrendipine binding to calcium channels in the rat brain.; format: tissue-based
Rattus norvegicus [2] = organism: Rattus norvegicus; experiment: Concentration required to produce 25% increase in coronary flow; format: functional
Method in brief: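 Langendorff isolated hearts from male rats (400–600 g), pentobarbital 50 mg/kg ip anesthesia, heparin 2000 units ip; retrograde aortic perfusion with modified Krebs-Henseleit bicarbonate buffer, about 15 mL/min for 2–3 min, then constant 70 mmHg pressure, 37 °C; spontaneously beating. Coronary flow taken as percent change from control; EC25 (25% increase) read graphically from at least two hearts.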

Rattus norvegicus [3] = experiment: Concentration required to produce 25% increase in intraventricular pressure(LV dp/dt); format: functional, Cardiac ventricle
Method in brief: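 Isolated perfused male rat heart (400–600 g; pentobarbital 50 mg/kg ip, heparin 2000 units ip), Krebs-Henseleit bicarbonate buffer at constant 70 mmHg, 37 °C, spontaneous beating; LV dP/dt expressed as percent change from control; concentration giving a 25% increase (or decrease) in LV dP/dt determined graphically, minimum two hearts.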

Oryctolagus cuniculus = organism: Oryctolagus cuniculus; experiment: The compound was tested for inhibition of potassium depolarized Rabbit aorta; format: functional

SMILES | IC50 [1] | EC25 (Rattus norvegicus [2]) | EC25 (Rattus norvegicus [3]) | IC50 (Oryctolagus cuniculus)
CCOC(=O)[C@@H]1C(C2=C(O)c3ccccc3CC2)=NC(C)=C(C#N)[C@H]1c1ccccc1C(F)(F)F | > 1000 nM | 1000 nM | >1000 nM | –
CCOC(=O)[C@@H]1/C(=C/C(=O)c2ccccc2)N=C(C)/C(=C(/O)OCC)[C@H]1c1ccccc1[N+](=O)[O-] | 31.1 nM | 100 nM | 2200 nM | 17000 nM
CCOC(=O)C1=C(C)N=C(C2=C(O)c3ccccc3CC2)[C@@H](C(=O)OCC)[C@@H]1c1ccccc1C(F)(F)F | > 1000 nM | – | – | –
CCOC(=O)CC1=NC(C)=C(C#N)C(c2ccccc2C(F)(F)F)/C1=C(\O)OCC (configuration not stated) | 149.6 nM | – | – | –
CCOC(=O)C1=C(C)N=C(/C=C(\O)c2ccccc2)[C@@H](C(=O)OCC)[C@@H]1c1ccccc1 | 912.8 nM | 200 nM | 500 nM | –
CCOC(=O)[C@@H]1/C(=C/C(=O)c2ccc(Cl)cc2)N=C(C)/C(=C(/O)OCC)[C@H]1c1ccccc1C(F)(F)F | 162.5 nM | <100 nM | <100 nM | –
CCOC(=O)C1=C(C)N=C(/C=C(\O)OCC)C(C(=O)OCC)C1c1ccccc1C(F)(F)F (configuration not stated) | 346.9 nM | <100 nM | >300 nM | –
CCOC(=O)[C@@H]1/C(=C/C(=O)c2ccccc2Cl)N=C(C)/C(=C(/O)OCC)[C@H]1c1ccccc1C(F)(F)F | > 1000 nM | – | – | –
CCOC(=O)[C@@H]1/C(=C/C(=O)c2ccc(C)cc2)N=C(C)/C(=C(/O)OCC)[C@H]1c1ccccc1C(F)(F)F | 413.7 nM | 130 nM | >300 nM | –
CCOC(=O)[C@@H]1C(/C=C(\O)c2ccccc2)=NC(C)=C([N+](=O)[O-])[C@H]1c1ccccc1C(F)(F)F | 335.8 nM | 100 nM | >300 nM | –
CCOC(=O)[C@@H]1C(/C=C(\O)c2ccccc2)=NC2=C(C(=O)CCC2)[C@H]1c1ccccc1C(F)(F)F | > 1000 nM | 1400 nM | 1500 nM | –
CCOC(=O)[C@@H]1/C(=C/C(=O)c2ccccc2)N=C(C)/C(=C(/O)OCC)[C@H]1c1ccccc1C(F)(F)F | 296.9 nM | <100 nM | >3000 nM | –
CCOC(=O)[C@@H]1/C(=C/C(=O)c2ccccc2)N=C(C)/C(=C(/O)OCC)[C@H]1c1cccc(Cl)c1Cl | 27.7 nM | 200 nM | >300 nM | –
CCO/C(O)=C1C(C)=N/C(=C\C(=O)c2ccccc2)[C@@H](C(=O)c2ccccc2)[C@@H]\1c1ccccc1C(F)(F)F | 591.4 nM | 380 nM | 1200 nM | –
CCOC(=O)[C@@H]1/C(=C/C(=O)c2ccncc2)N=C(C)/C(=C(/O)OCC)[C@H]1c1ccccc1C(F)(F)F | 25.5 nM | 30 nM | >300 nM | 3100 nM
CCOC(=O)[C@@H]1/C(=C/C(=O)c2ccc(N(C)C)cc2)N=C(C)/C(=C(/O)OCC)[C@H]1c1ccccc1C(F)(F)F | 31.7 nM | 200 nM | >300 nM | 2700 nM
CCOC(=O)CC1=C(C(=O)OCC)C(c2ccccc2C(F)(F)F)/C(=C(\O)OCC)C(C)=N1 (configuration not stated) | 20 nM | – | – | –
CC1=C([N+](=O)[O-])[C@@H](c2ccccc2C(F)(F)F)[C@H](C(=O)c2ccccc2)C(/C=C(\O)c2ccccc2)=N1 | > 1000 nM | – | – | –
CCOC(=O)[C@@H]1/C(=C/C(=O)c2ccc(F)cc2)N=C(C)/C(=C(/O)OCC)[C@H]1c1ccccc1C(F)(F)F | 116.7 nM | 300 nM | >300 nM | 150000 nM
CCOC(=O)C1C(/C=C(\O)c2ccccc2)=NC(C)=C(C#N)C1c1ccccc1C(F)(F)F (configuration not stated) | 1021 nM | 300 nM | 3000 nM | –
COC(=O)C1=C(C)NC(C)=C(C(=O)OC)C1c1ccccc1[N+](=O)[O-] [NIFEDIPINE] | – | 10 nM | 300 nM | 200 nM

— ChEMBL document CHEMBL1124189, “2-(2-Aryl-2-oxoethylidene)-1,2,3,4-tetrahydropyridines. Novel isomers of 1,4-dihydropyridine calcium channel blockers” (J Med Chem, 1988)
